Series [1] deals with A549. Kind of series: Inhibition of P-gp in A549 cells assessed as drug concentration required to double baseline fluorescence level by calcein-AM uptake assay. The series is classed as cell-based. Conditions: Homo sapiens. The procedure, abridged: (§1)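 A549 Pgp activity: cells washed in Hanks salt solution with 10 mM HEPES, preincubated 30 min in that buffer, then 15 min with compound. Calcein-AM (1 µM final) added for a further 60 min; uptake stopped on ice, cells washed cold and lysed 15 min in 1% Triton X-100/PBS. Calcein fluorescence read at ex 485/em 530 nm; reported as F2.0 (concentration doubling baseline fluorescence) or inhibition at 80 µM relative to verapamil.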

For series [2], the system named is A549. As to the kind of experiment: Cytotoxicity against human A549 cells by MTT assay. The series is classed as cell-based. The method, boiled down:
(§2)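 Cells plated 24 h, then exposed 72 h to compound at 1-300 µM. Compound was diluted from a fresh DMSO stock (20 mM for A549, HT29, T47D; 10 mM for TS/A, HBL-100) into 5%-serum medium, with at most 0.5% or 1% v/v DMSO respectively. Growth media: DMEM (A549, HT29, T47D), McCoy's 5A (HBL-100). MTT (5 mg/mL in PBS, 2.5 µL/100 µL medium) was added for 2 h at 37 °C; formazan dissolved in DMSO and read at OD 570 nm.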

Series [3] relates to HT-29. Kind of series: Cytotoxicity against human HT29 cells by MTT assay. Format: cell-based. The procedure, abridged:
as §2

The test system of series [4] is T47D. As to the kind of experiment: Cytotoxicity against human T47D cells by MTT assay. Format: cell-based. The method, boiled down: as §2
For orientation: Tetrazolium assays rely on reduction of a dye to a coloured formazan, in cell work by metabolically active cells.

The subject of series [5] is TS/A. As to the kind of experiment: Cytotoxicity against […] TS/A cells by MTT assay. Format: cell-based. Conditions: Mus musculus. The method, boiled down:
as §2

Series [6] can be described thus: Cytotoxicity against human HBL100 cells by MTT assay. The series is classed as cell-based. Conditions: HBL-100. The procedure, abridged:
as §2

Series [7] concerns the target P-gp (ABCB1) (Homo sapiens, UniProt P08183). As to the kind of experiment: Inhibition of P-gp in A549 cells at 80 uM by calcein-AM uptake assay relative to verapamil. The series is classed as cell-based. Conditions: probe calcein-AM. The method, boiled down: as §1
The test system of series [8] is A549. Kind of series: Drug accumulation in human A549 cells after 1 hrs. The series is classed as functional, cell-based. The procedure, abridged:
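A549 cells grown on slides were exposed to 100 µM compound for 0.5-4 h, PBS-washed, fixed 5 min in 4% buffered paraformaldehyde, and imaged by fluorescence microscopy under 365 nm irradiation with a 1 s exposure.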

The source made the active and inactive calls. The calls are words filed in the database; no cut-off is given here. Some results are limits rather than exact numbers.

P-gp (ABCB1), sequence (P08183 whole entry): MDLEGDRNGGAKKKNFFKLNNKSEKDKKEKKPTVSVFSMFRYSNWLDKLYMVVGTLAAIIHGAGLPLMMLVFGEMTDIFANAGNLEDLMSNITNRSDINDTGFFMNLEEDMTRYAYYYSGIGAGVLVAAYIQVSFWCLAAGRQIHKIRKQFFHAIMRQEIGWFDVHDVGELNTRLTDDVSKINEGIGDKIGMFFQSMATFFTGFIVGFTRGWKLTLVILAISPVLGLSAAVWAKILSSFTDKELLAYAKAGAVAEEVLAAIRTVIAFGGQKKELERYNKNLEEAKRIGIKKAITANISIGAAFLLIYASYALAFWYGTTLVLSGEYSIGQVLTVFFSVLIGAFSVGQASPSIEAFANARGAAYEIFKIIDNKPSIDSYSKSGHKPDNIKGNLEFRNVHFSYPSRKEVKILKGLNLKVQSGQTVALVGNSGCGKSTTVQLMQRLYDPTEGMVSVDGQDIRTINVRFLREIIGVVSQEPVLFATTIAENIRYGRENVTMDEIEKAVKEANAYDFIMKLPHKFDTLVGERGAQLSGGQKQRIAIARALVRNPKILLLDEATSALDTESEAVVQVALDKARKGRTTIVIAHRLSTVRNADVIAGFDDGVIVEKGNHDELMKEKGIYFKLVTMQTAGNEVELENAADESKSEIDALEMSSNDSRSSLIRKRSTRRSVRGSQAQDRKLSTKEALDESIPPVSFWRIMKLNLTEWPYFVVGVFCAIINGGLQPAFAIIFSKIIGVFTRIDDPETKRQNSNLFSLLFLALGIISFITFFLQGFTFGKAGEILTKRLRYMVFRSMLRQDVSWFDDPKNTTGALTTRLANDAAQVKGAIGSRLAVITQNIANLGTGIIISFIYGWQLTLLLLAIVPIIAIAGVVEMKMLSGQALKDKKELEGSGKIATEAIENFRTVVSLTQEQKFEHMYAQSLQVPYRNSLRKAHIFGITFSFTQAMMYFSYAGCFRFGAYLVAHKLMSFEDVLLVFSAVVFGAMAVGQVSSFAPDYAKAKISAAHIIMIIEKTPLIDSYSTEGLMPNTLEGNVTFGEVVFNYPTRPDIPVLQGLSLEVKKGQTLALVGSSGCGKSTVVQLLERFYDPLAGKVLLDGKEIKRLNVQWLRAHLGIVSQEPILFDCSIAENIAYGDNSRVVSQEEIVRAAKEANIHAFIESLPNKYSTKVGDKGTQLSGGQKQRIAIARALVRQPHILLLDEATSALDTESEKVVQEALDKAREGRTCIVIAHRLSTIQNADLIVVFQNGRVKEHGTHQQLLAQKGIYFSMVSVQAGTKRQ

`COc1ccc(CCN(C)CCCC(C#N)(c2ccc(OC)c(OC)c2)C(C)C)cc1OC` (stereo not drawn): the Activity in series [1] is 7 µM.

By IC50 is commonly meant the midpoint of a concentration-inhibition curve. On to `O=C(CCl)N1c2ccccc2Oc2ccccc21`, for which the IC50 in series [2] was > 100 µM; in series [3] it was 11 µM; in series [4], 7 µM; in series [5], 40 µM; in series [6] it was 29 µM.

The inhibition is the drop in the measured response relative to a control, in per cent. Consider `c1ccc2c(-n3ccnc3)c3ccccc3cc2c1`, for which the IC50 in series [2] came out at 75 µM; in series [3], 45 µM; in series [4], 34 µM; in series [5] it was 101 µM; in series [6], 221 µM. For the same compound, the Activity in series [1] was > 100 µM. Further, the inhibition at 80 µM in series [7] is 18%. The outcome in series [8] was Active.

On to `O=C(Cn1ccnc1)N1c2ccccc2Oc2ccccc21` [PHENOXIMID], for which the concentration for half-maximal inhibition (IC50) in series [2] was > 100 µM; in series [3], 17 µM; in series [4] it was 95 µM; in series [5], 30 µM; in series [6], 23 µM. Also, the Activity in series [1] is > 100 µM. Further, the inhibition at 80 µM in series [7] is 24%.

On to `O=C(Cn1cnc2ccccc21)N1c2ccccc2Oc2ccccc21` [PHENOXBENZIMID], for which the IC50 in series [2] was 75 µM; in series [3] it was 33 µM; in series [4] it was 91 µM; in series [5], 51 µM; in series [6], > 100 µM. Also, in series [1], the Activity is 23 µM. Also, the inhibition at 80 µM in series [7] was 65%.

The values above are taken from ChEMBL document CHEMBL1147153, “Development of ruthenium antitumor drugs that overcome multidrug resistance mechanisms” (J Med Chem, 2007).
